Active and inactive are the calls of the source. No cut-off for these calls is given here.
Columns and labels:
WSUDLCL2 [1] = experiment: Inhibition of PRC2 in human WSUDLCL2 cells assessed as suppression H3K27 dimethylation incubated for 48 hrs by Western blot analysis; type: cell-based
How it was run: (§1)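 Lysates run on SDS-PAGE and transferred to nitrocellulose. Membranes blocked with 5% skim milk for 2 h, primary antibody applied overnight at 4 °C, then secondary antibody and chemiluminescent detection of histone H3 methylation marks.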

[2] = target: T1, Protein cereblon/Histone-lysine N-methyltransferase EZH2 (Homo sapiens) (UniProt Q15910+Q96SW2); experiment: PROTAC activity at CRBN E3 ligase/EZH2 in PRC2 complex in human WSUDLCL2 cells assessed as downregulation of EED expression at 1 uM pretreated with MLN4924 for 4 hrs followed by compound addition and measured after 48 hrs by Western blot analysis; type: cell-based
How it was run: (§2)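 WSU-DLCL-2 cells pretreated 4 h with the named inhibitor, then compound added and incubated a further 48 h. EZH2, SUZ12, EED and RbAp48 measured by western blot (nitrocellulose transfer, skim-milk block, primary antibody overnight at 4 °C, chemiluminescent detection).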

WSUDLCL2 [3] = experiment: Inhibition of PRC2 in human WSUDLCL2 cells assessed as suppression H3K27 trimethylation at 10 uM incubated for 48 hrs by Western blot analysis; type: cell-based; how it was run: as §1
[4] = target: T1, Protein cereblon/Histone-lysine N-methyltransferase EZH2 (Homo sapiens); experiment: PROTAC activity at CRBN E3 ligase/EZH2 in PRC2 complex in human WSUDLCL2 cells assessed as induction of RbAp48 degradation by measuring reduction in RbAp48 protein level at 1 uM measured after 48 to 72 hrs by Western blot analysis; type: cell-based; details: time 48-72 hrs
[5] = target: T1, Protein cereblon/Histone-lysine N-methyltransferase EZH2 (Homo sapiens); experiment: PROTAC activity at CRBN E3 ligase/EZH2 in PRC2 complex in human WSUDLCL2 cells assessed as downregulation of SUZ12 expression at 1 uM pretreated with EPZ6438 for 4 hrs followed by compound addition and measured after 48 hrs by Western blot analysis; type: cell-based; how it was run: as §2
WSUDLCL2 [6] = experiment: Effect on Histone H3 methylation in human WSUDLCL2 cells assessed as reduction in H3K27me1 levels at upto 10 uM incubated for 48 hrs by Western blot analysis; type: functional, cell-based; details: dose microM <=10, time 48.0 hrs; how it was run: as §1
[7] = target: Histone-binding protein RBBP4 (Homo sapiens) (UniProt Q09028); experiment: Binding affinity to RbAp48 in human WSUDLCL2 cells assessed as thermal stability by measuring shift in temperature at 60 uM pretreated with proteasome inhibitor MG132 for 1 hr followed by compound addition incubated for 2 hrs by cellular thermal shift based Western blot analysis; type: cell-based
How it was run: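 Cellular thermal shift: cells suspended at 1.5 × 10⁶/mL and pretreated with MG-132 (5 μM, 1 h), then given 60 μM compound for 2 h with a DMSO control. Cells were lysed in RIPA with cocktail for 1 h. Supernatant aliquots were heated 6 min at 45, 48, 51, 54, 57 and 60 °C and centrifuged 15 min. Soluble protein was immunoblotted; bands quantified by densitometry; three independent experiments.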

NCI-H1299 = experiment: Downregulation of TACC3 mRNA expression in human NCI-H1299 cells at 10 uM incubated for 48 hrs by qRT-PCR analysis; type: functional, cell-based
How it was run: (§3)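 Cells treated 48 h. Total RNA extracted with Trizol, reverse-transcribed, and SYBR RT-qPCR run: 95 °C 30 s, then 40 cycles of 95 °C 6 s and 60 °C 20 s. mRNA normalized to the DMSO-treated group. Mean SD of three independent experiments, t-test versus DMSO.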

[8] = target: T1, Protein cereblon/Histone-lysine N-methyltransferase EZH2 (Homo sapiens); experiment: PROTAC activity at CRBN E3 ligase/EZH2 in PRC2 complex in human WSUDLCL2 cells assessed as induction of EED degradation incubated for 48 hrs by Western blot analysis; type: cell-based; details: dose 1-10 µM
[9] = target: T1, Protein cereblon/Histone-lysine N-methyltransferase EZH2 (Homo sapiens); experiment: PROTAC activity at CRBN E3 ligase/EZH2 in PRC2 complex in human WSUDLCL2 cells assessed as induction of SUZ12 degradation at 1 uM measured up to 2 hrs by Western blot analysis; type: cell-based; details: time hrs <=2
[10] = target: T1, Protein cereblon/Histone-lysine N-methyltransferase EZH2 (Homo sapiens); experiment: PROTAC activity at CRBN E3 ligase/EZH2 in PRC2 complex in human DU-145 cells assessed as reduction in H3K27me3 level at 1 uM incubated for 48 hrs by Western blot analysis; type: cell-based
How it was run: (§4)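 Cancer cell lines exposed to 1 μM compound for 48 h. Lysates immunoblotted (SDS-PAGE, nitrocellulose, 5% milk block, primary antibody overnight at 4 °C) for EZH2, SUZ12, EED, RbAp48 and H3K27me3. Bands quantified by densitometry and normalized to GAPDH.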

[11] = target: T1, Protein cereblon/Histone-lysine N-methyltransferase EZH2 (Homo sapiens); experiment: PROTAC activity at CRBN E3 ligase/EZH2 in PRC2 complex in human WSUDLCL2 cells assessed as downregulation of SUZ12 expression at 1 uM pretreated with MG-132 for 4 hrs followed by compound addition and measured after 48 hrs by Western blot analysis; type: cell-based; how it was run: as §2
MDA-MB-468 = experiment: Downregulation of TACC3 mRNA expression in human MDA-MB-468 cells at 10 uM incubated for 48 hrs by qRT-PCR analysis; type: functional, cell-based; how it was run: as §3
[12] = target: T1, Protein cereblon/Histone-lysine N-methyltransferase EZH2 (Homo sapiens); experiment: PROTAC activity at CRBN E3 ligase/EZH2 in PRC2 complex in human SU-DHL-6 cells assessed as induction of RbAp48 degradation by measuring reduction in RbAp48 protein level at 1 uM incubated for 48 hrs by Western blot analysis; type: cell-based
How it was run: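 Cells cultured in DMEM or RPMI 1640 with 10% FBS and 1% penicillin-streptomycin, 37 °C, 5% CO2; exposed to 1 μM compound for 48 h. Lysates run on SDS-PAGE and transferred to nitrocellulose. Blocked 2 h in 5% skim milk, primary antibody overnight at 4 °C, then secondary antibody. Chemiluminescent detection of PRC2 subunits and H3K27me3.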

[13] = target: T1, Protein cereblon/Histone-lysine N-methyltransferase EZH2 (Homo sapiens); experiment: PROTAC activity at CRBN E3 ligase/EZH2 in PRC2 complex in human DU-145 cells assessed as induction of SUZ12 degradation by measuring reduction in SUZ12 protein level at 1 uM incubated for 48 hrs by Western blot analysis; type: cell-based; how it was run: as §4
WSUDLCL2 [14] = experiment: Upregulation of TXINP mRNA expression in human WSUDLCL2 cells at 1 uM incubated for 48 hrs by qRT-PCR analysis; type: functional, cell-based
How it was run: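 WSU-DLCL-2 or Pfeiffer cells treated 48 h. Trizol RNA extraction, reverse transcription, SYBR qPCR (95 °C 30 s; 40 cycles of 95 °C 6 s, 60 °C 20 s). mRNA normalized to DMSO-treated cells; mean ± SD of three independent experiments, t-test.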

[15] = target: T1, Protein cereblon/Histone-lysine N-methyltransferase EZH2 (Homo sapiens); experiment: PROTAC activity at CRBN E3 ligase/EZH2 in PRC2 complex in human A2780 cells assessed as induction of SUZ12 degradation by measuring reduction in SUZ12 protein level at 1 uM incubated for 48 hrs by Western blot analysis; type: cell-based; how it was run: as §4
[16] = target: T1, Protein cereblon/Histone-lysine N-methyltransferase EZH2 (Homo sapiens); experiment: PROTAC activity at CRBN E3 ligase/EZH2 in PRC2 complex in human WSUDLCL2 cells assessed as downregulation of EZH2 expression at 1 uM pretreated with EPZ6438 for 4 hrs followed by compound addition and measured after 48 hrs by Western blot analysis; type: cell-based; how it was run: as §2
[17] = target: T1, Protein cereblon/Histone-lysine N-methyltransferase EZH2 (Homo sapiens); experiment: PROTAC activity at CRBN E3 ligase/EZH2 in PRC2 complex in human WSUDLCL2 cells assessed as downregulation of EZH2 expression at 1 uM pretreated with MLN4924 for 4 hrs followed by compound addition and measured after 48 hrs by Western blot analysis; type: cell-based; how it was run: as §2

T1 sequence (Q15910 whole entry, looked up): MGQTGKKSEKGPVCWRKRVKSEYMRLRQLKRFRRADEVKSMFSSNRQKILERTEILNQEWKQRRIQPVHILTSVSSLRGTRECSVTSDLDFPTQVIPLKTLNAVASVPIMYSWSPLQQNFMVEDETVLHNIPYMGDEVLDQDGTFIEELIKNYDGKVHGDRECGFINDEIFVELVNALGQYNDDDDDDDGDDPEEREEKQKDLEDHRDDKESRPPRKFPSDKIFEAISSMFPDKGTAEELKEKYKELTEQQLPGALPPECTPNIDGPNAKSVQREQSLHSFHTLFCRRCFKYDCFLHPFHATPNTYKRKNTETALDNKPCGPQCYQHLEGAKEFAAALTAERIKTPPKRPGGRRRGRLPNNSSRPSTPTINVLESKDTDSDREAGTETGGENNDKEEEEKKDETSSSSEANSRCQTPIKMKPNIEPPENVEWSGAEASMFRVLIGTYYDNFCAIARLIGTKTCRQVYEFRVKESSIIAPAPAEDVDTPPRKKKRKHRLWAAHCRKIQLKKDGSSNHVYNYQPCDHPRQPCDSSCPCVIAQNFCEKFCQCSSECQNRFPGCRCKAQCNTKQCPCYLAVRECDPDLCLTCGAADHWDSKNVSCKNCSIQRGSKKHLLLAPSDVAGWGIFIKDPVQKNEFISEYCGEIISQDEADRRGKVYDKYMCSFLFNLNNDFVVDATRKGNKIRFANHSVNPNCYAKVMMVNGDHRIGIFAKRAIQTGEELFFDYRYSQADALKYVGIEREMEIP
T1 sequence (Q96SW2 whole entry, looked up): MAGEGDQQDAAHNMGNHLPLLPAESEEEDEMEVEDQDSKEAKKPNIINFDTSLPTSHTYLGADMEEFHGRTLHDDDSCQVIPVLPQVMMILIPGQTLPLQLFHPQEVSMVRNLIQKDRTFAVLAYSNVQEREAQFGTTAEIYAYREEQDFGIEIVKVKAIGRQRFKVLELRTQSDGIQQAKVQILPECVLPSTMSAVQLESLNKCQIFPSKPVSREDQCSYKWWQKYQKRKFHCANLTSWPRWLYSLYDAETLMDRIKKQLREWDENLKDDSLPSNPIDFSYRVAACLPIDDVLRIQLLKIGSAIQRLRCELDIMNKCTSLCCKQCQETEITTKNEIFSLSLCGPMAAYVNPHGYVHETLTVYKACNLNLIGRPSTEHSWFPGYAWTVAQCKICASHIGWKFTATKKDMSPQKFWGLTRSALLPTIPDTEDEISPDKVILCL
Chain of Histone-binding protein RBBP4 (Homo sapiens) (Q09028 whole entry): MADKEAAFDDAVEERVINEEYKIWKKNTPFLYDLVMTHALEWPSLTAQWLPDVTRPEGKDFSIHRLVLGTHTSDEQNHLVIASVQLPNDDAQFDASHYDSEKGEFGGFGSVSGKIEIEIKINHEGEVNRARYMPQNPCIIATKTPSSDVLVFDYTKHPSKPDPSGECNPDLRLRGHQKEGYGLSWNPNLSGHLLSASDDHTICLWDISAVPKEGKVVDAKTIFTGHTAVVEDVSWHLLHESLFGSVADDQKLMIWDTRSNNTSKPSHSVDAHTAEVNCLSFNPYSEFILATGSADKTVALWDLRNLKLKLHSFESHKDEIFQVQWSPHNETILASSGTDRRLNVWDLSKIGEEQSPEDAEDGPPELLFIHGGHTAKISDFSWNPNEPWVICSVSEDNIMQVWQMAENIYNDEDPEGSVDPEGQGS

Activity [2]: inactive | Activity [4]: Active | Activity [5]: inactive | Activity [7]: inactive | Activity [8]: Dose-Dependent Effect | Activity [9]: inactive | Activity [10]: Active | Activity [11]: inactive | Activity [12]: Active | Activity [13]: Active | Activity [15]: Active | Activity [16]: inactive | Activity [17]: inactive
SMILES: CCN(c1cc(-c2ccc(CN3CCN(CCCCCCCOc4cccc5c4C(=O)N(C4CCC(=O)NC4=O)C5=O)CC3)cc2)cc(C(=O)NCc2c(C)cc(C)[nH]c2=O)c1C)C1CCOCC1 (centres undefined)
inhibition (WSUDLCL2 [1]): Dose-Dependent Effect | inhibition (WSUDLCL2 [3]): Active | Activity (WSUDLCL2 [6]): inactive | Activity (NCI-H1299): Active | Activity (MDA-MB-468): Active | Activity (WSUDLCL2 [14]): inactive

— ChEMBL document CHEMBL5038571, “Design and Synthesis of EZH2-Based PROTACs to Degrade the PRC2 Complex for Targeting the Noncatalytic Activity of EZH2” (J Med Chem, 2021)
